Reference: ChEMBL document CHEMBL1135929, “Investigation of potential bioisosteric replacements for the carboxyl groups of peptidomimetic inhibitors of protein tyrosine phosphatase 1B: identification of a tetrazole-containing inhibitor with cellular activity” (J Med Chem, 2002)

Assays:
[1] = biological target: T1, Tyrosine-protein phosphatase non-receptor type 1 (Homo sapiens) (UniProt P18031); assay: Percent inhibition against Protein-tyrosine phosphatase 1B at a 100 uM concentration
T1 sequence (whole entry): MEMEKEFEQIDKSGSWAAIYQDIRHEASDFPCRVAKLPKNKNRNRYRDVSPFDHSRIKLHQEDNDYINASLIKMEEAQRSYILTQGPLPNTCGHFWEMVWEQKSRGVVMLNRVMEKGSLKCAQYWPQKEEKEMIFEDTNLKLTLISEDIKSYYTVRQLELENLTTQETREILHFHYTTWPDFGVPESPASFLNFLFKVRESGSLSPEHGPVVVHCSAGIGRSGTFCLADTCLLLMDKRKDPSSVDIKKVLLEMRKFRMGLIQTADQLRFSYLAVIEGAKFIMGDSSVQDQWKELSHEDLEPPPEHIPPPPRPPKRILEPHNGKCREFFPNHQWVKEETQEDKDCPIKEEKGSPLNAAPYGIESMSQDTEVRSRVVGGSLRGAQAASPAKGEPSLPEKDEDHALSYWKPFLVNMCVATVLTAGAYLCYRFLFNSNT
Procedure, shortened: (§1)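 PTP1B inhibition was read as pNPP hydrolysis, with compound at a single fixed concentration and activity given as % inhibition. Some entries were measured on PTP1, the rat homologue of PTP1B.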

[2] = biological target: Receptor-type tyrosine-protein phosphatase F (Homo sapiens) (UniProt P10586); assay: Percent inhibition against Protein-tyrosine phosphatase Lar at 100 uM
Procedure, shortened: (§2)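 For specificity screening, recombinant purified LAR and SHP-2 were each tested with compound at 100 µM, reported as % inhibition.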

[3] = biological target: T2, Tyrosine-protein phosphatase non-receptor type 11 (Homo sapiens) (UniProt Q06124); assay: Percent inhibition against Tyrosine phosphatase SHP2 at 100 uM; procedure, shortened: as §2
T2 sequence (whole entry): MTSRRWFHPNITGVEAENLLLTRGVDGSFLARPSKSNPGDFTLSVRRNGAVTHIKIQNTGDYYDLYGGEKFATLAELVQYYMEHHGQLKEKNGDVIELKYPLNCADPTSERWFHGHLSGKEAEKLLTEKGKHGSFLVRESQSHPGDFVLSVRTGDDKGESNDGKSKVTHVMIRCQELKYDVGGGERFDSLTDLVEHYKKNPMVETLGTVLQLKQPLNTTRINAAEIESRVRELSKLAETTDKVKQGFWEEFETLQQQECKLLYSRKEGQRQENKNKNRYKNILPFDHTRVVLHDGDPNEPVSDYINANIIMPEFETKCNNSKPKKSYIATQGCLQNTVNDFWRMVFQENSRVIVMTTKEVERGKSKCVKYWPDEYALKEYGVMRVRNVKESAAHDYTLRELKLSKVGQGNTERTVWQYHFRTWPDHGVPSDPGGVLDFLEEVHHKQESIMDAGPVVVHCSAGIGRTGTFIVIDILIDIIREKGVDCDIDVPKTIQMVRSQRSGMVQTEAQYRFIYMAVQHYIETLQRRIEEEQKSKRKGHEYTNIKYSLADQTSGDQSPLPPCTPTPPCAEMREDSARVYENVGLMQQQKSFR

[4] = biological target: T1, Tyrosine-protein phosphatase non-receptor type 1 (Homo sapiens); assay: Percent inhibition against Protein-tyrosine phosphatase 1B at a 1 uM concentration
[5] = biological target: T1, Tyrosine-protein phosphatase non-receptor type 1 (Homo sapiens); assay: Percent inhibition against Protein-tyrosine phosphatase 1B at a 10 uM concentration
[6] = biological target: T3, Tyrosine-protein phosphatase non-receptor type 1 (Homo sapiens, UniProt P18031); assay: Inhibitory constant against Protein-tyrosine phosphatase 1B
T3 sequence (P18031 whole entry): T1 sequence (whole entry)
Procedure, shortened: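 Competitive inhibition of PTP1B was measured with pNPP as substrate. V vs S data were collected at various inhibitor concentrations, and Ki was computed by the Cornish-Bowden direct linear method.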

Rattus norvegicus [7] = organism: Rattus norvegicus; assay: Effect on basal uptake without insulin into intact cells (L6 myocytes), to that of control cells; assay type: functional, cell-based
Rattus norvegicus [8] = organism: Rattus norvegicus; assay: Effect of compound (100 µM) on insulin (10 nM)-stimulated 2-deoxyglucose (2-DOG) uptake into L6 myocytes
[9] = biological target: T4, Tyrosine-protein phosphatase non-receptor type 1 (Rattus norvegicus) (UniProt P20417); assay: Percent inhibition of compound against Protein-tyrosine phosphatase 1B at a 100 uM concentration; procedure, shortened: as §1
T4 sequence (whole entry): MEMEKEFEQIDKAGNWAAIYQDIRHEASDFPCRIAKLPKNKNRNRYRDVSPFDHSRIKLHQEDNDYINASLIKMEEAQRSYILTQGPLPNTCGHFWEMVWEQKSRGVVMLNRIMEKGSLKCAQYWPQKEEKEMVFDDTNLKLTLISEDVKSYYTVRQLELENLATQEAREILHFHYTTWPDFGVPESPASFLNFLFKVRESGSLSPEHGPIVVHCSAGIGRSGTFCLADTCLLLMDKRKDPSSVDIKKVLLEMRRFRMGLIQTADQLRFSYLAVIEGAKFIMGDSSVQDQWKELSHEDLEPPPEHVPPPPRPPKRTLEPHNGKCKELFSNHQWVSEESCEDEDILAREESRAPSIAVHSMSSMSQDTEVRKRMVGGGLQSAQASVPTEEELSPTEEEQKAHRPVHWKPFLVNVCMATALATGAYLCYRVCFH

[10] = biological target: Receptor-type tyrosine-protein phosphatase F (Homo sapiens) (UniProt P10586); assay: Percent inhibition of compound against Protein-tyrosine phosphatase Lar at 100 uM; procedure, shortened: as §2
[11] = biological target: Tyrosine-protein phosphatase non-receptor type 11 (SHP-2) (Homo sapiens) (UniProt Q06124); assay: Percent inhibition of compound against Tyrosine phosphatase SHP2 at 100 uM
[12] = biological target: T3, Tyrosine-protein phosphatase non-receptor type 1; assay: Inhibition constant of compound against Protein-tyrosine phosphatase 1B

Chain of Receptor-type tyrosine-protein phosphatase F (Homo sapiens) (P10586 whole entry): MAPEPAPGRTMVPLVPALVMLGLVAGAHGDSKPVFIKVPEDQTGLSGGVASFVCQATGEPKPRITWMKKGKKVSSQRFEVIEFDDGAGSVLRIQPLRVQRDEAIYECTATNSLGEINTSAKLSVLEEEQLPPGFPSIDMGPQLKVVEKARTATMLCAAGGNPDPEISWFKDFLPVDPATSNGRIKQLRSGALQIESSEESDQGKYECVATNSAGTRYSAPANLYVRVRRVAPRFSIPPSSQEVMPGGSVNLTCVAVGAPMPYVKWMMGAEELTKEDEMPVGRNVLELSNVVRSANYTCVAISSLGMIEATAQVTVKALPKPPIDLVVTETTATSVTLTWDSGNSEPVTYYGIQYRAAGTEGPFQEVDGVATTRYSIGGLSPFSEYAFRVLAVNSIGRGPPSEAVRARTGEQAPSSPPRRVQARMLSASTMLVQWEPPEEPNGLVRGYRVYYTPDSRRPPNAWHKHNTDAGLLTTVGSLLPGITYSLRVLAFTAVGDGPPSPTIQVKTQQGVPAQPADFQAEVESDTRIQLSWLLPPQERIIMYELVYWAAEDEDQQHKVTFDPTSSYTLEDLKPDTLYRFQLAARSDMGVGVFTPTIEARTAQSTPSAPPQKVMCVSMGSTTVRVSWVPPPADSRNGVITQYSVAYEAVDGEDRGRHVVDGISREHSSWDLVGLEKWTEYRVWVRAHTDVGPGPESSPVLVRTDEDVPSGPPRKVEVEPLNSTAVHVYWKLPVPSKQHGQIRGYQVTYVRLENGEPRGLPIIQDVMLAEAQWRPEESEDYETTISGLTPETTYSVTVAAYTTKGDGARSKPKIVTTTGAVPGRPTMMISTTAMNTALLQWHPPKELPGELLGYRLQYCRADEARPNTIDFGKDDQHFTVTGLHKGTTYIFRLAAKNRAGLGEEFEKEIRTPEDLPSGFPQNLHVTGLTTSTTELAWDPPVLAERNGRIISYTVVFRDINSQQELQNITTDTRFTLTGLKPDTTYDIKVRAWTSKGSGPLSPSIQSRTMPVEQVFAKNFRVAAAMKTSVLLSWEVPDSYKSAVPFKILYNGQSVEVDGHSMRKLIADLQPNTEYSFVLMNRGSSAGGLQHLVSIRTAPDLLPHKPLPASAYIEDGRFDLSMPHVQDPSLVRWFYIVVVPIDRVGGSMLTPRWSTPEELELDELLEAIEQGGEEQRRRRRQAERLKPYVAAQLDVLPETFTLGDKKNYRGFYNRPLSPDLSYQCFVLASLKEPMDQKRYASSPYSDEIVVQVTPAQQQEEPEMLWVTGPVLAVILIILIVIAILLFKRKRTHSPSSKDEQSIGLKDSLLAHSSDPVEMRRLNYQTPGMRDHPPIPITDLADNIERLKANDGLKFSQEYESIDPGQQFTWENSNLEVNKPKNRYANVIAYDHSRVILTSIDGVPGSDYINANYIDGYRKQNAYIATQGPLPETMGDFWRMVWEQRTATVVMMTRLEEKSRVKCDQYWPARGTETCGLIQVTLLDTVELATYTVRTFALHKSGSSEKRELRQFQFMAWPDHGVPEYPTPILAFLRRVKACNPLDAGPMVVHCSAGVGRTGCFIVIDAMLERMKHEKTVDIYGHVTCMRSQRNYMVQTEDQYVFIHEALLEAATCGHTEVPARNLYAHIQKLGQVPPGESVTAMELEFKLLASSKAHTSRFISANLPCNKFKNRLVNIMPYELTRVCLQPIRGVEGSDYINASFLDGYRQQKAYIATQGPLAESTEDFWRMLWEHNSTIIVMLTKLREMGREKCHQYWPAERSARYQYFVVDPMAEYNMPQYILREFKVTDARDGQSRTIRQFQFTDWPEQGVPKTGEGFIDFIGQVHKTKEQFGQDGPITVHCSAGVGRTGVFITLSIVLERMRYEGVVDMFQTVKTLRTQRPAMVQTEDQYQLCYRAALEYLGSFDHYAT

Structure (SMILES) | inhibition [1] [%] | inhibition [2] [%] | inhibition [3] [%] | inhibition [4] [%] | inhibition [5] [%] | Ki [6] [µM] | inhibition [9] [%] | inhibition [10] [%] | inhibition [11] [%] | Ki [12] [µM] | Uptake (Rattus norvegicus [7]) [%] | Uptake (Rattus norvegicus [8]) [%]
CCCCCNC(=O)[C@H](Cc1ccc(OCC(=O)O)c(CCC(=O)O)c1)NC(=O)[C@H](Cc1ccccc1)NC(=O)OC(C)(C)C | 18 | 13 | 1 | 3 | 4 | – | – | – | – | – | – | –
CCCCCNC(=O)C(Cc1ccc2c(c1)OCCOC2=O)NC(=O)CCC(=O)O (stereo unspecified) | 1 | 0 | 0 | – | – | – | – | – | – | – | – | –
CCCCCNC(=O)C(Cc1ccc(OCC(=O)O)c(C(C)=O)c1)NC(=O)CCC(=O)O (stereo unspecified) | – | – | – | – | – | – | 8 | -2 | 1 | – | – | –
CCCCCNC(=O)C(Cc1ccc(OCC#N)c(C(=O)O)c1)NC(=O)CCC(=O)O (stereo unspecified) | 3 | 0 | 0 | – | – | – | – | – | – | – | – | –
CCCCCNC(=O)C(Cc1ccc(OCC(=O)O)c(C(=O)O)c1)NC(=O)CCC(=O)O (stereo unspecified) | – | 0 | 5 | – | – | – | – | – | – | 6.5 | – | –
CCCCCNC(=O)[C@H](Cc1ccc(OCC(=O)O)c(C#CC(=O)O)c1)NC(=O)[C@H](Cc1ccccc1)NC(=O)OC(C)(C)C | 16 | 1 | 1 | 1 | 3 | – | – | – | – | – | – | –
CCCCCNC(=O)C(Cc1ccc(OCC(=O)O)c(C#N)c1)NC(=O)CCC(=O)O (stereo unspecified) | 4 | 0 | 0 | – | – | – | – | – | – | – | – | –
CCCCCNC(=O)C(Cc1ccc(OCCO)c(C(=O)O)c1)NC(=O)CCC(=O)O (stereo unspecified) | 4 | 0 | 0 | – | – | – | – | – | – | – | – | –
CCCCCNC(=O)[C@H](Cc1ccc(OCC(=O)O)c(-c2cc(O)no2)c1)NC(=O)[C@H](Cc1ccccc1)NC(=O)OC(C)(C)C | 9 | 0 | – | 1 | 1 | – | – | – | – | – | – | –

More lines, main results first:

inhibition [1] [%] | inhibition [2] [%] | inhibition [3] [%] | inhibition [4] [%] | inhibition [5] [%] | Ki [6] [µM] | inhibition [9] [%] | inhibition [10] [%] | inhibition [11] [%] | Ki [12] [µM] | Structure (SMILES) | Uptake (Rattus norvegicus [7]) [%] | Uptake (Rattus norvegicus [8]) [%]
54 | 3 | 6 | 5 | 13 | – | – | – | – | – | CCCCCNC(=O)[C@H](Cc1ccc(OCC(=O)O)c(C(=O)NO)c1)NC(=O)[C@H](Cc1ccccc1)NC(=O)OC(C)(C)C | – | –
25 | 0 | 0 | 3 | 5 | – | – | – | – | – | CCCCCNC(=O)[C@H](Cc1ccc(OCC(=O)OC)c(C(=O)O)c1)NC(=O)[C@H](Cc1ccccc1)NC(=O)OC(C)(C)C | – | –
97 | 0 | 2 | 30 | 78 | 2 | – | – | – | – | CCCCCNC(=O)[C@H](Cc1ccc(OCC(=O)O)c(C(=O)O)c1)NC(=O)[C@H](Cc1ccccc1)NC(=O)OC(C)(C)C | – | –
17 | 0 | 5 | 1 | 3 | – | – | – | – | – | CCCCCNC(=O)[C@H](Cc1ccc(OCc2nn[nH]n2)c(C(=O)O)c1)NC(=O)[C@H](Cc1ccccc1)NC(=O)OC(C)(C)C | – | –
0 | 0 | 0 | 0 | 0 | – | – | – | – | – | CCCCCNC(=O)[C@H](Cc1ccc(OCC(N)=O)c(C(=O)O)c1)NC(=O)[C@H](Cc1ccccc1)NC(=O)OC(C)(C)C | – | –
97 | 0 | 1 | 27 | 77 | 2 | – | – | – | – | CCCCCNC(=O)[C@H](Cc1ccc(OCC(=O)O)c(-c2nn[nH]n2)c1)NC(=O)[C@H](Cc1ccccc1)NC(=O)OC(C)(C)C | 99 | 147
4 | 0 | 0 | 3 | 2 | – | – | – | – | – | CCCCCNC(=O)[C@H](Cc1ccc(OCC(=O)O)c(C(=O)OC)c1)NC(=O)[C@H](Cc1ccccc1)NC(=O)OC(C)(C)C | – | –
30 | 1 | 4 | 6 | 8 | – | – | – | – | – | CCCCCNC(=O)[C@H](Cc1ccc(OCC(=O)NO)c(C(=O)O)c1)NC(=O)[C@H](Cc1ccccc1)NC(=O)OC(C)(C)C | – | –
